MC4R barr agon – agonists of human melanocortin 4 receptor (MC4R) beta-arrestin; activation, % at 8.9 µM; 360,000 compounds, 0.98% hits; U2OS MC4R beta-arrestin complementation, luminescence; percent of melanotan II response, DMSO zero; P32245;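 active = activation above a per-plate cutoff, the mean activation of sample wells on that plate plus 3 SD, cut at about 8% in these data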
MC4R antagonist – blocks human MC4R cAMP signaling; P32245; MC4R-expressing cells, MTII-stimulated cAMP, LANCE TR-FRET; inhibition, % at 6.5 µM; 360,000 compounds, 0.48% hits; AID 540295;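 active = inhibition above its plate's cutoff, the mean of tested wells on that plate plus 3 SD, cut at about 29% in these data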
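Assay system: human MC4R-expressing U2OS cells; reagent: Melanotan II stimulation of cells; dosing: 6.5 µM single dose; timing: compound 30 min, challenge 1 h, detection 1 h; signal: TR-FRET cAMP assay; replicates: one well per compound, no replicates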
beta cell repl – inducers of beta-cell replication in MIN6 cells | MIN6 cells proliferation, ATPlite luminescence, 48 h; cells starved in 0.2% serum; 100% = growth in 10% serum | proliferation, % at 10 µM | 330,000 compounds, 0.29% hits;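 active = compounds whose signal lies at least 3.5 SD above the mean of all wells on their plate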
NOD2-RIPK2 inh – NOD2-RIPK2 protein interaction inhibition; CHO BLA complementation NOD2-RIPK2, CCF4 ratio; inhibition, % at 4.98 µM; O43353; 360,000 compounds, 0.38% hits; in the data active = inhibition above about 21%
TLR9-MyD88 inh – inhibitors of human TLR9-MyD88 binding; Q9NR96+Q99836; CHO BLA complementation TLR9-MyD88, CCF4 FRET ratio; inhibition, % at 4.98 µM; 340,000 compounds, 0.21% hits;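 active = inhibition above the mean over all tested compounds plus 3 SD, cut at about 21% in these data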
Target sequence (Q99836 whole entry, looked up): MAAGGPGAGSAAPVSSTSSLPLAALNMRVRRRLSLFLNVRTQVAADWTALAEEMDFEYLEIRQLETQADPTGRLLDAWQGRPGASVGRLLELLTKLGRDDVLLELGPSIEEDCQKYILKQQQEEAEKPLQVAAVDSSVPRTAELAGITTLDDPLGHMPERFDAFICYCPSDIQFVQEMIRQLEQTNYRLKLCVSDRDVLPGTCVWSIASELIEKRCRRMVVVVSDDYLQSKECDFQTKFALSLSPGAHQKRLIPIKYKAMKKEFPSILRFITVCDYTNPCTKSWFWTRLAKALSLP
Target sequence (Q9NR96 whole entry, looked up): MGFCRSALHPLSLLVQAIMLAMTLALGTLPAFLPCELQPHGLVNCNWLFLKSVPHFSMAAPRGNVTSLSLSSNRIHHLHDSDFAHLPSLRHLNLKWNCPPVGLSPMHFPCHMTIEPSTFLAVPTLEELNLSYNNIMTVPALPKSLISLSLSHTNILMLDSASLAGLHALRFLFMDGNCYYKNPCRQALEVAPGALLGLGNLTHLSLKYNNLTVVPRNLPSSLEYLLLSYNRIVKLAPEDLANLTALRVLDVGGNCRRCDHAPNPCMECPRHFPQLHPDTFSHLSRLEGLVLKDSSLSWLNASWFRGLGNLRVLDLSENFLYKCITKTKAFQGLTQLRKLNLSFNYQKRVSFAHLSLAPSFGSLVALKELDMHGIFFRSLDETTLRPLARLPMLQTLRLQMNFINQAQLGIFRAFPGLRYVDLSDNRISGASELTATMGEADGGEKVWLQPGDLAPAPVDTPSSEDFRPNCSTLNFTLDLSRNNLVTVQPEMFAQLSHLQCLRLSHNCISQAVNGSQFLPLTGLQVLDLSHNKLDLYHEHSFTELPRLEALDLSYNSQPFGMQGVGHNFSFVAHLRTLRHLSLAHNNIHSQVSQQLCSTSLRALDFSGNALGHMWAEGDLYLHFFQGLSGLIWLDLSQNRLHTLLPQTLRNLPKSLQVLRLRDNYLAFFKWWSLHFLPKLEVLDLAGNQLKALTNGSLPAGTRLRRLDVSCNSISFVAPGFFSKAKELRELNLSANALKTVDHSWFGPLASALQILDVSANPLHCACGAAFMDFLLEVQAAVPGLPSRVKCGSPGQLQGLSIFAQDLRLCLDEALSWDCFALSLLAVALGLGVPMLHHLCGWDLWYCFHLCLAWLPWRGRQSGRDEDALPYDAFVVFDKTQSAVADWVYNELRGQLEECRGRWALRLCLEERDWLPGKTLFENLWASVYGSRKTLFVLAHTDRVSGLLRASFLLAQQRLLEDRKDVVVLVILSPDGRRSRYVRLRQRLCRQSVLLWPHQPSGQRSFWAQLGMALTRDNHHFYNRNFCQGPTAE
TLR4-MyD88 BLA – inhibitors of human TLR4-MyD88 binding. O00206+Q99836. HeLa CL3-4 TLR4/MyD88 BLA complementation, FRET ratio. inhibition, % at 8.4 µM. 200,000 compounds, 0.18% hits. AID 861; in the data active = inhibition above about 25%
cAMP nonselect – U2OS forskolin cAMP inhibition counter-screen; inhibition, % at 6.5 µM; parental U2OS, LANCE TR-FRET; shares compounds with MC4R antagonist; 1,600 compounds, 26% hits;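 active = mean inhibition over triplicates above the low-control well mean plus 3 SD, set per campaign, cut at about 13% in these data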;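 note: signal is single emission at 671 nm which falls as cellular cAMP rises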
MC4R antag conf – human MC4R cAMP antagonism confirmation; MC4R-expressing cells, MTII-stimulated cAMP, TR-FRET; AID 602195; 1,600 compounds, 27% hits; inhibition, % at 6.5 µM; shares compounds with MC4R antagonist; in the data active = inhibition above about 29%
A number is an active result; – = inactive; · = no result given; + = active, no number. Shown are actives, neighbours in structure and some others; about 2.1% of the full set was active somewhere.

SMILES | MC4R barr agon | MC4R antagonist | beta cell repl | NOD2-RIPK2 inh | TLR9-MyD88 inh | TLR4-MyD88 BLA | cAMP nonselect | MC4R antag conf
O=C(Nc1cc(S(=O)(=O)N2CCCCC2)ccc1Cl)c1ccccc1NS(=O)(=O)c1ccc(F)cc1 | – | 31 | · | – | – | – | – | –
O=C(CS(=O)(=O)c1ccccc1)Nc1nnc(C(F)(F)F)s1 | – | 32 | – | – | – | · | – | –
CCCCOc1ccc(Cl)cc1Nc1nc(NCCO)nc(N2CCCC2)n1 | – | – | – | – | – | · | · | ·
COc1cc2c(cc1OC)/C(=C/C(=O)c1ccc(C)cc1)NCC2 | – | – | – | – | – | · | · | ·
O=C(OC1CCOC1=O)C1CCN(S(=O)(=O)c2ccc(Cl)c(C(F)(F)F)c2)CC1 (centres undefined) | – | 51 | – | – | – | · | 14 | 50
COc1cc(NC(=O)c2ccc(N)nc2)cc(C(=O)Nc2cccc(C(F)(F)F)c2)c1 | – | – | – | – | – | · | · | ·
CN(C)S(=O)(=O)c1ccc(Cl)c(NC(=O)COC(=O)CCC2CCCCC2)c1 | – | – | – | – | – | · | · | ·
CCOC(=O)C1CC(=NO)c2ccc(OC)c(OC)c2C1 (centres undefined) | – | – | · | – | – | · | · | ·
COc1ccc2sc(-c3ccc(N(C)C)cc3)c(C#Cc3cncn3C)c2c1 | – | 38 | – | – | – | · | – | 37
CS(=O)(=O)c1ccc(C(=O)OCC(=O)NC(=O)C2CCCCC2)cc1[N+](=O)[O-] | – | 33.3 | – | – | – | – | 25.3 | 42.6
Cc1cc(-c2nnn(CCCOC(C)(C)C)c2C)ccc1-c1cn(CCCOC(C)(C)C)nn1 | – | – | · | – | – | · | · | ·
O=C(O)c1ccccc1-c1c2cc(I)c(=O)c(I)c-2oc2c(I)c(O)c(I)cc12 | – | + | – | – | – | · | 105.1 | 164.2
Cc1ccc(C)c(-c2cc(C(=O)Nc3cccc(C(=O)O)c3)c3ccccc3n2)c1 | – | 35 | – | – | – | – | – | –
Cc1ccc2c(c1)c(C1=c3ccccc3=NC1=O)c(O)n2C | – | – | – | – | – | · | · | ·
Cc1[nH]c2ccccc2c1CC#N | – | – | – | – | – | · | · | ·
O=C(Nc1ccc(Nc2ccccc2)cc1)c1cc([N+](=O)[O-])ccc1Cl | – | – | – | – | – | · | · | ·
COc1ccc2sc(-c3ccc(N(C)C)cc3)c(C#CC(C)(C)O)c2c1 | – | – | – | – | – | · | · | ·
Cc1nn(-c2cccc(Cl)c2)c2nc(-c3ccncc3)cc(C(=O)N3CCOCC3)c12 | – | 34 | – | – | – | – | – | –
COc1cc(NC(=O)c2cc3cccc(OC)c3o2)cc(C(=O)Nc2cccc(C(F)(F)F)c2)c1 | – | 33 | – | – | – | · | – | –
O=C(OCC(=O)N1CCCC1=O)C1CCN(S(=O)(=O)c2ccc(Cl)c(C(F)(F)F)c2)CC1 | – | – | – | – | – | · | · | ·
O=C(Nc1nnc(CCN2CCCCC2)s1)c1ccccc1Cl | – | – | – | – | – | – | · | ·
O=C(Nc1ccccc1Cl)c1cc(C2CCCCN2C(=O)c2ccccc2)on1 (centres undefined) | – | 35 | · | – | · | · | – | –
O=C(OC1CCOC1=O)c1ccc(Cl)c(S(=O)(=O)N2CCCCC2)c1 (centres undefined) | – | 34 | – | – | – | – | – | –
CCOC(=O)C(C)(C)NS(=O)(=O)c1ccc(Cl)c([N+](=O)[O-])c1 | – | 40 | – | – | – | – | 21 | 35
CC(C)Sc1cc(Cl)nc(NC(=O)Nc2ccccc2)n1 | – | 31 | – | – | – | · | 17 | 39
SMILES | MC4R barr agon | MC4R antagonist | beta cell repl | NOD2-RIPK2 inh | TLR9-MyD88 inh | TLR4-MyD88 BLA | cAMP nonselect | MC4R antag conf
CC(C)(C)NC(=O)NC(=O)COC(=O)CNC(=O)c1cc(Cl)cc([N+](=O)[O-])c1 | – | 30 | – | – | – | – | – | –
Cc1ccc2nc(-c3ccc(-c4cccc(Cl)c4)cc3)c(NCc3ccccc3)n2c1 | – | – | – | – | – | · | · | ·
O=C(c1cccs1)N1CCN(C(=O)c2cccs2)C1=S | – | – | · | – | – | · | · | ·
C=C1CC2C(=O)N(Cc3cc(OC)ccc3OC)C(C(=O)OCC)(C(=O)OCC)C1N2C(=O)OC(C)(C)C (centres undefined) | – | – | – | – | – | · | · | ·
OCCN1CCN(c2cc(-c3ccccc3)c3ccccc3n2)CC1 | – | 41 | – | – | – | – | – | –
COC(=O)CSc1[nH]c2ccc(F)cc2c1[N+](=O)[O-] | – | 34 | – | – | – | · | – | –
COC(=O)C(Cc1ccc(O)cc1)NC(=O)C1CCN(S(=O)(=O)c2ccc(C)cc2)CC1 (centres undefined) | – | 30 | – | – | – | · | 18 | 31
CC(C(=O)c1ccccc1)[n+]1cccc(C(N)=O)c1 (centres undefined) | – | 33 | – | – | – | · | – | –
CCCCNc1c(-c2cccc(-c3ccc(OC)cc3)c2)nc2cc(C)ccn12 | – | 34 | – | – | – | · | 30 | 56
CC(C)OP(=O)(OC(C)C)/C(C=O)=N\Nc1ccc([N+](=O)[O-])cc1 | – | 39 | – | – | – | · | – | –
O=C(C(=O)N(Cc1ccccc1)Cc1ccccc1)c1c(-c2ccccc2)[nH]c2ccccc12 | – | 50 | · | – | – | · | – | –
NC(=O)c1ccc(SCC(=O)OCC(=O)NCC2CCCCC2)c([N+](=O)[O-])c1 | – | 31 | – | – | – | · | – | 36
O=C(O)c1cnn(-c2nc(-c3cccc(F)c3)cs2)c1C(F)(F)F | – | – | – | – | – | – | · | ·
COc1cc(/C=C2\S/C(=N/S(=O)(=O)c3ccc(C)cc3)NC2=O)c([N+](=O)[O-])cc1OC | – | – | – | – | – | – | · | ·
CCc1ccc([C@@H]2CC=C(C(=O)O)[C@H](c3ccc(C(C)(C)C)cc3)N2S(=O)(=O)c2ccc(C)cc2)cc1 | – | – | – | – | – | · | · | ·
O=C(O)c1cnn(-c2nc(-c3cccc([N+](=O)[O-])c3)cs2)c1C(F)(F)F | – | 33.3 | – | – | – | · | – | –
CC1CCN(C(=O)Cn2cnc3c(cnn3C(C)(C)C)c2=O)CC1 | – | 36 | – | – | – | – | – | –
Cc1cc(NC(=O)COc2ccc3ccccc3c2Br)no1 | – | 46.4 | – | – | – | · | 20.2 | 35.0
CC1(C)CC(=O)C(C=NCCN2CCN(C3CC(=O)N(c4ccc(Br)cc4)C3=O)CC2)=C(O)C1 (centres undefined) | – | 33 | – | – | · | – | – | –
